From ChEMBL document CHEMBL2086358, “Discovery of structurally-diverse inhibitor scaffolds by high-throughput screening of a fragment library with dimethylarginine dimethylaminohydrolase” (Bioorg Med Chem, 2012) come the findings set out here.

Active and inactive are the calls of the source. The rule behind the calls is not given here.

Usually inhibition stands for the relative decrease from the control value, in per cent. Broadly, the Ki is the dissociation constant of the complex between target and ligand, obtained from inhibition or displacement. The IC50 is the midpoint of a concentration-inhibition curve.

Assay [1] has as its target T1, N(G),N(G)-dimethylarginine dimethylaminohydrolase 1 (Homo sapiens, UniProt O94760). Description: Inhibition of human recombinant His6-tagged DDAH1 expressed in Escherichia coli BL21(DE3) using Nomega,Nomega-dimethyl-L-arginine as substrate at 400 uM after 1 to 2 hrs by colorimetric ureido derivitization assay. A digest of the protocol:
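Rapid-onset secondary assay. Compound (400 μM) mixed with ADMA (300 μM, 2.5-fold over KM) in Reaction Buffer (Na2HPO4 172 mM, KCl 172 mM, Tween-20 0.02%, EDTA 2 mM, pH 7.3). Started with human DDAH-1 (1 μM final), run 1–2 h, quenched with HCl (1 M final). Ureido product read colorimetrically; ≥20% inhibition counted as a hit.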

For assay [2], the target named is T1, N(G),N(G)-dimethylarginine dimethylaminohydrolase 1. Description: Competitive inhibition of human recombinant His6-tagged DDAH1 expressed in Escherichia coli BL21(DE3) using Nomega,Nomega-dimethyl-L-arginine as substrate after 80 mins by double-reciprocal plot analysis.
For assay [3] the target is unchanged. Put plainly: Reversible inhibition of human recombinant His6-tagged DDAH1 expressed in Escherichia coli BL21(DE3) using 1 mM Nomega,Nomega-dimethyl-L-arginine as substrate incubated up to 120 mins prior to substrate addition measured after 120 mins by colorimetric ureido derivitization assay. In outline: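 Human DDAH-1 (30 μM) incubated at room temperature with compound (0–2 mM) in Na2HPO4 100 mM, NaCl 100 mM, EDTA 2 mM, Tween-20 0.02%, pH 7.25, with or without reduced glutathione (2 mM). After 0–120 min, diluted 40-fold into ADMA (1 mM) in the same buffer. Incubated a further 120 min, quenched with HCl (300 mM final), and L-citrulline read colorimetrically.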

For assay [4] the target is unchanged. Description: Inhibition of human recombinant His6-tagged DDAH1 expressed in Escherichia coli BL21(DE3) using Nomega,Nomega-dimethyl-L-arginine as substrate after 80 mins by colorimetric ureido derivitization assay.
The target is the same in assay [5]. Put plainly: Inhibition of human recombinant His6-tagged DDAH1 expressed in Escherichia coli BL21(DE3) using Nomega,Nomega-dimethyl-L-arginine as substrate at 400 uM incubated for 10 to 20 mins prior to substrate addition measured after 1 to 2 hrs by colorimetric ureido derivitization assay in presence of 2 mM reduced glutathione. In outline: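 Compound (400 μM) preincubated 10–20 min at room temperature with human DDAH-1 (1 μM) and reduced glutathione (2 mM) in Reaction Buffer, pH 7.3. ADMA (300 μM) then added; 1–2 h at room temperature, HCl quench (1 M final), colorimetric ureido derivatization. Inhibition compared against assays without glutathione.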

Assay [6] shares this target. Put plainly: Inhibition of human recombinant His6-tagged DDAH1 expressed in Escherichia coli BL21(DE3) using S-methyl-L-thiocitrulline as substrate at 100 uM by CPM-based fluorescence spectrophotometry. In outline: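 Primary HTS run in duplicate. Compound at 100 μM with human DDAH-1 (20 nM), S-methyl-L-thiocitrulline (0.4 μM) and CPM (3.5 μM) in K2HPO4 172 mM, KCl 172 mM, EDTA 2 mM, Tween-20 0.02%, DMSO 1%, pH 7.3. Enzyme–compound preincubation 10 min.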

For assay [7] the target is unchanged. Description: Inhibition of human recombinant His6-tagged DDAH1 expressed in Escherichia coli BL21(DE3) using Nomega,Nomega-dimethyl-L-arginine as substrate at 400 uM by colorimetric ureido derivitization assay. The conditions noted are these: TDE = time-dependent effect.
The subject of assay [8] is Pseudomonas aeruginosa. Put plainly: Ratio of Kinact to KI for Pseudomonas aeruginosa His6-tagged DDAH expressed in Escherichia coli BL21(DE3) using S-methyl-Lthiocitrulline as substrate up to 1 mM measured every 20 secs for 10 mins by fluorescence spectrophotometry.
Assay [9] concerns Pseudomonas aeruginosa. Description: Inhibition of Pseudomonas aeruginosa His6-tagged DDAH expressed in Escherichia coli BL21(DE3) using S-methyl-Lthiocitrulline as substrate at 100 uM measured every 20 secs for 10 mins.
Assay [10] relates to Pseudomonas aeruginosa. Description: Inhibition of Pseudomonas aeruginosa His6-tagged DDAH expressed in Escherichia coli BL21(DE3) using S-methyl-Lthiocitrulline as substrate up to 1 mM measured every 20 secs for 10 mins by fluorescence spectrophotometry.

T1 sequence (O94760 whole entry): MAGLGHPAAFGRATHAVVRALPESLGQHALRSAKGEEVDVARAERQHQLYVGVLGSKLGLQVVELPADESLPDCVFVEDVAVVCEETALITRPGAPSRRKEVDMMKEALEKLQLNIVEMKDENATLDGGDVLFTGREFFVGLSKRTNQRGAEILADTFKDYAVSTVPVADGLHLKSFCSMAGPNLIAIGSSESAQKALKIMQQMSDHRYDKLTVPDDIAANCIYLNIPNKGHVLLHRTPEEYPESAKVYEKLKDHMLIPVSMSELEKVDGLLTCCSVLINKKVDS

As to `NCCSc1nc2ccccc2o1`, the inhibition in [1] came out at 21%; in assay [5] it was 23%. Further, the Ki in assay [2] was 1700 µM. The inhibition entry in assay [3] was “Active”. In addition, the IC50 in assay [4] stood at 2700 µM.
For the compound `OCc1cc(Cl)ccn1`, the inhibition in [1] was 56%; in assay [6], 17%; in assay [7], “tde”; in the assay with Pseudomonas aeruginosa [9] it was 50%; in [5] it was 46%. The Ratio with Pseudomonas aeruginosa [8] is 0.65 M⁻¹ s⁻¹.
For the compound `CCc1nc2ccccc2[nH]1`, the inhibition in assay [1] is 36%; in [6] it was 4%; in the assay with Pseudomonas aeruginosa [9], 1%; in [5], 25%. The inhibition entry in the assay with Pseudomonas aeruginosa [10] is “inactive”. Further, the Ki in assay [2] is 800 µM. Besides, the inhibition result in [3] was “Active”. Besides, the IC50 in assay [4] came to 1400 µM.
Regarding `Cc1cc(Br)ccn1`, the inhibition was 74% in [1]; 55% in assay [6]; “tde” in [7]; 89% with Pseudomonas aeruginosa [9]; 95% in [5]. In addition, the Ratio with Pseudomonas aeruginosa [8] stood at 4.8 M⁻¹ s⁻¹.
